The source made the active and inactive calls. No cut-off for these calls is given here.
Key:
Adenosine receptor A2a = Adenosine receptor A2a (Homo sapiens, UniProt P29274); assay: Antagonist activity human recombinant adenosine A2A receptor expressed in CHO cells assessed as inhibition of NECA-mediated [3H]cAMP accumulation after 15 mins by liquid scintillation counting; assay type: functional, cell-based
Summary of the method: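 Stably transfected CHO cells (human A2A), 200,000 cells/well, washed and preincubated 2 h at 37 °C in HBSS (pH 7.3) with 1 U/ml adenosine deaminase. Ro20-1724 (final 40 µM) added for 15 min. NECA dilutions ± a single test concentration in HBSS with 5% DMSO, in triplicate, for 15 min. Hot-lysis; cAMP quantified by [3H]cAMP competition against a standard curve; three separate experiments.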

Mus musculus [1] = assay: Anticonvulsant activity in F1 albino mouse assessed as protection against maximal electroshock-induced seizures at 100 mg/kg, ip after 0.25 hrs; assay type: functional, organism-based; design: dose 100 mg/kg
Summary of the method: (§1)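 Male albino F-1 mice (18–25 g), groups of 1–5 (rotorod 2–8). Compound given ip as a suspension in 0.5% methylcellulose at 30, 100 and 300 mg/kg. Seizures by maximal electroshock or subcutaneous pentylenetetrazole; neurotoxicity by rotorod. Read at 0.5 and 4 h, with some at 0.25, 1 and 2 h. Value is the minimum active dose, with protected (or toxic)/tested animals.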

Mus musculus [2] = assay: Anticonvulsant activity in F1 albino mouse assessed as protection against maximal electroshock-induced seizures at 300 mg/kg, ip after 4 hrs; assay type: functional, organism-based; design: dose 300 mg/kg; summary of the method: as §1
Mus musculus [3] = assay: Anticonvulsant activity in F1 albino mouse assessed as protection against subcutaneous pentylenetetrazole-induced seizures at 100 mg/kg, ip after 0.5 hrs; assay type: functional, organism-based; design: dose 100 mg/kg; summary of the method: as §1
Mus musculus [4] = assay: Anticonvulsant activity in F1 albino mouse assessed as protection against subcutaneous pentylenetetrazole-induced seizures at 300 mg/kg, ip after 1 hr; assay type: functional, organism-based; design: dose 300 mg/kg; summary of the method: as §1
Mus musculus [5] = assay: Neurotoxicity in F1 albino mouse assessed as minimal motor impairment at 300 mg/kg, ip after 0.5 hrs by rotorod test; assay type: toxicity, organism-based; design: dose 300 mg/kg, route intraperitoneal; conditions: in vivo; summary of the method: as §1
Mus musculus [6] = assay: Neurotoxicity in F1 albino mouse assessed as minimal motor impairment at 300 mg/kg, ip after 1 hr by rotorod test; assay type: toxicity, organism-based; design: dose 300 mg/kg, route intraperitoneal; conditions: in vivo; summary of the method: as §1
Rattus norvegicus [7] = assay: Anticonvulsant activity in Sprague-Dawley albino rat assessed as protection against maximal electroshock-induced seizures at 30 mg/kg, po after 0.5 hrs; assay type: functional, organism-based; design: dose 30 mg/kg
Summary of the method: (§2)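 Male Sprague-Dawley albino rats (100–150 g), groups of 4. Oral suspension in 0.5% methylcellulose/water. Protection assessed by maximal electroshock or subcutaneous pentylenetetrazole; motor impairment by rotorod. Time points 0.25–4 h. Value is protected (or toxic)/tested animals.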

Rattus norvegicus [8] = assay: Anticonvulsant activity in Sprague-Dawley albino rat assessed as protection against maximal electroshock-induced seizures at 30 mg/kg, po after 2 hrs; assay type: functional, organism-based; design: dose 30 mg/kg; summary of the method: as §2
Rattus norvegicus [9] = assay: Neurotoxicity in Sprague-Dawley albino rat assessed as minimal motor impairment at 30 mg/kg, po after 0.5 hrs by rotorod test; assay type: toxicity, organism-based; design: dose 30 mg/kg, route oral; conditions: in vivo; summary of the method: as §2
Rattus norvegicus [10] = assay: Neurotoxicity in Sprague-Dawley albino rat assessed as minimal motor impairment at 30 mg/kg, po after 4 hrs by rotorod test; assay type: toxicity, organism-based; design: dose 30 mg/kg, route oral; conditions: in vivo
Summary of the method: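 Male Sprague-Dawley albino rats (100–150 g), groups of 4, dosed orally with a suspension in 0.5% methylcellulose/water. Neurotoxicity was scored as minimal motor impairment on the rotorod at 0.25, 0.5, 1 and 4 h. Results are reported as animals showing toxicity per animals tested.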

Adenosine receptor A2b = target: T1, Adenosine receptor A2b (Homo sapiens, UniProt P29275); assay: Displacement of [3H]ZM241385 from human adenosine A2B receptor expressed in CHO cells; assay type: cell-based
T1 sequence (P29275 whole entry): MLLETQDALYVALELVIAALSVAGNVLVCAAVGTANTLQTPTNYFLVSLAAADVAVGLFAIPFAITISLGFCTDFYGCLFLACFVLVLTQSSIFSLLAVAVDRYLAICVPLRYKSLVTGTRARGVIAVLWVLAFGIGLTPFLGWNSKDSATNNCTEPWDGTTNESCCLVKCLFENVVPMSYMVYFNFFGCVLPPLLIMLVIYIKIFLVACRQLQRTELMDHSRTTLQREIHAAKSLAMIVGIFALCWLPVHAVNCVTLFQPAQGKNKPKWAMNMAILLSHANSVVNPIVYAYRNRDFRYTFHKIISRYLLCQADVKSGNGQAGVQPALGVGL

Chain of Adenosine receptor A2a (P29274 whole entry): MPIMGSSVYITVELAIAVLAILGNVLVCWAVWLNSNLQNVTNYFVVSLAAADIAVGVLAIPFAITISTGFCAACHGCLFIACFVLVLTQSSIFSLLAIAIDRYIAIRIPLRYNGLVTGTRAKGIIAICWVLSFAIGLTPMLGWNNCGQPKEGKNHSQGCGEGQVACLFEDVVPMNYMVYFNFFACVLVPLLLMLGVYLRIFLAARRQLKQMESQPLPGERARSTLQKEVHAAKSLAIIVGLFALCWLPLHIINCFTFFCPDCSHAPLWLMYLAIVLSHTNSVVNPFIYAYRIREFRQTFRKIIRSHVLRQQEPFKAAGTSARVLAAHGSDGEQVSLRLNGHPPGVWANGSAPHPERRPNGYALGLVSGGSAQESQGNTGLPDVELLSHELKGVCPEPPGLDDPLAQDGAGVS

`Cn1c(=O)c2c(nc3n2CCCN3CC2CC2)n(C)c1=O` was tested, and the Kb (Adenosine receptor A2a) was 0.22 µM, the Activity (Mus musculus [1]) was “Active” and the Activity (Mus musculus [2]) was “inactive”. For the same compound, the Activity (Mus musculus [3]) was “Active”, the Activity (Mus musculus [4]) was “inactive” and the Activity (Mus musculus [5]) was “Toxic”. For the same compound, the Activity (Mus musculus [6]) was “Non-toxic”, the Activity (Rattus norvegicus [7]) was “inactive” and the Activity (Rattus norvegicus [8]) was “inactive”. For the same compound, the Activity (Rattus norvegicus [9]) was “Non-toxic”, the Activity (Rattus norvegicus [10]) was “Non-toxic” and the Ki (Adenosine receptor A2b) was 12.5 µM.

From ChEMBL document CHEMBL2150901, “Synthesis and biological activity of tricyclic cycloalkylimidazo-, pyrimido- and diazepinopurinediones” (Eur J Med Chem, 2011)
